{"source": "paper PMC3082038", "about": "(Cancer Chemotherapy and Pharmacology, 2010)", "key": {"plasma VEGF": {"tested_on": "plasma VEGF", "assay": "Angiogenesis-related factor: plasma VEGF", "assay_type": "in vivo, human", "method_in_brief": "(§1)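 Plasma and urine were collected from patients before treatment and after day 8 and day 28 of oral test compound dosing, and analysed at a central commercial laboratory. ELISA kits were used for human VEGF (plasma and urine), ELAM-1, VCAM-1 and soluble t-PA. Soluble PAI-1 was measured by latex photometric immunoassay. Values are reported as median (range) per time point.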"}, "ELAM-1": {"tested_on": "ELAM-1", "assay": "Angiogenesis-related factor: ELAM-1", "assay_type": "in vivo, human", "method_in_brief": "as §1"}, "[1]": {"settings": "100 mg/m^2 after meals, previous clinical study; cited from earlier work"}, "[2]": {"assay": "Urinary excretion of TSU-68", "assay_type": "in vivo, human", "settings": "all dose levels", "method_in_brief": "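Urine was collected in 0–12 h (b.i.d.) or 0–6/0–12 h (t.i.d.) intervals after selected doses, plus pre-dose and up to 24 h after the final sampled dose. Drug was measured by validated HPLC-UV (LLOQ 0.1 μg/ml), and excretion was expressed as % of dose.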"}, "[3]": {"tested_on": "patients with advanced solid tumors", "settings": "b.i.d., between-meal conditions; cited from earlier work"}, "[4]": {"assay": "Plasma pharmacokinetics of TSU-68 in phase I patients", "assay_type": "in vivo, human", "settings": "for AUC(0-t) / AUC / Cmax / half-life / Tmax: human, plasma, oral; for Tmax: 200 mg/m2, T max"}, "[5]": {"settings": "b.i.d. after meal, 3rd dose, 200 mg/m^2, n=3, mean ± SD"}}, "data": [{"compound": "Cc1[nH]c(/C=C2\\C(=O)Nc3ccccc32)c(C)c1CCC(=O)O", "note": "[TSU-68, (Z)-5-[(1,2-dihydro-2-oxo-3H-indol-3-ylidene)methyl]-2,4-dimethyl-1H-pyrrole-3-propanoic acid]", "values": [{"measurement": "Change of plasma VEGF at day 28 compared to baseline", "setting": "plasma VEGF; PD patients (13 pts.), Wilcoxon signed rank-sum test", "value": "significantly increasing"}, {"measurement": "Plasma VEGF, median", "setting": "plasma VEGF; day 8, 23 patients", "value": 55, "unit": "pg/mL"}, {"measurement": "Plasma VEGF, range", "setting": "plasma VEGF; day 8, 23 patients", "value": "<31 to 278", "unit": "pg/mL"}, {"measurement": "Plasma VEGF, median", "setting": "plasma VEGF; day 28, 22 patients", "value": 63, "unit": "pg/mL"}, {"measurement": "Plasma VEGF, range", "setting": "plasma VEGF; day 28, 22 patients", "value": "<31 to 270", "unit": "pg/mL"}, {"measurement": "ELAM-1, median", "setting": "ELAM-1; day 8, 23 patients", "value": 50, "unit": "ng/mL"}, {"measurement": "ELAM-1, range", "setting": "ELAM-1; day 8, 23 patients", "value": "13 to 136", "unit": "ng/mL"}, {"measurement": "ELAM-1, median", "setting": "ELAM-1; day 28, 22 patients", "value": 45.5, "unit": "ng/mL"}, {"measurement": "ELAM-1, range", "setting": "ELAM-1; day 28, 22 patients", "value": "17 to 114", "unit": "ng/mL"}, {"measurement": "Absolute bioavailability", "setting": "[1]", "value": 42, "unit": "%"}, {"measurement": "Urinary excretion of TSU-68", "setting": "[2]", "value": "below 1 % of dose"}, {"measurement": "Recommended dosage", "setting": "[3]", "value": "≤ 800", "unit": "mg/m^2"}, {"measurement": "AUC0–t", "setting": "[4]; b.i.d. after meal, 1st dose, 400 mg/m^2, n=6, mean ± SD", "value": "76.44 ± 23.07", "unit": "h"}, {"measurement": "AUC0–t", "setting": "[4]; [5]", "value": "33.28 ± 4.329", "unit": "h"}, {"measurement": "AUC0–t", "setting": "[4]; b.i.d. after meal, 3rd dose, 500 mg/m^2, n=3, mean ± SD", "value": "45.74 ± 14.59", "unit": "h"}, {"measurement": "C max and AUC after repeated administration versus 1st administration on day 1", "setting": "[4]; b.i.d. regimen, any dose level, days 2 and 28", "value": "approximately twofold lower"}, {"measurement": "AUC(0-t)", "setting": "[4]; 200 mg/m2, AUC0–t, b.i.d. after meal, 1st dose, 200 mg/m^2, n=3, mean ± SD", "value": "55200 ± 5360", "unit": "ng·h/mL"}, {"measurement": "AUC(0-t)", "setting": "[4]; 200 mg/m2, AUC0–t, b.i.d. after meal, 56th dose, 200 mg/m^2, n=3, mean ± SD", "value": "32200 ± 1540", "unit": "ng·h/mL"}, {"measurement": "AUC(0-t)", "setting": "[4]; 200 mg/m2, AUC0–t, t.i.d. after meal, 1st dose, 200 mg/m^2, n=6, mean ± SD", "value": "37000 ± 18200", "unit": "ng·h/mL"}, {"measurement": "AUC(0-t)", "setting": "[4]; 200 mg/m2, AUC0–t, t.i.d. after meal, 2nd dose, 200 mg/m^2, n=6, mean ± SD", "value": "31500 ± 12500", "unit": "ng·h/mL"}, {"measurement": "AUC", "setting": "[4]; 200 mg/m2, AUC Day 28, Pt 1, Cervical ca., b.i.d. 200 mg/m^2 (800 mg/day)", "value": 32800, "unit": "ng·h/mL"}, {"measurement": "AUC", "setting": "[4]; 200 mg/m2, AUC Day 28, Pt 2, NSCLC, b.i.d. 200 mg/m^2 (800 mg/day)", "value": 33400, "unit": "ng·h/mL"}, {"measurement": "AUC", "setting": "[4]; 200 mg/m2, AUC Day 28, Pt 13, Colon ca., t.i.d. 200 mg/m^2 (1200 mg/day)", "value": 25300, "unit": "ng·h/mL"}, {"measurement": "AUC", "setting": "[4]; 200 mg/m2, AUC Day 28, Pt 14, Soft tissue sa., t.i.d. 200 mg/m^2 (600 mg/day)", "value": 19000, "unit": "ng·h/mL"}, {"measurement": "Cmax", "setting": "[4]; 200 mg/m2, C max, b.i.d. after meal, 1st dose, 200 mg/m^2, n=3, mean ± SD", "value": "11200 ± 1150", "unit": "ng/mL"}, {"measurement": "Cmax", "setting": "[4]; 200 mg/m2, C max, b.i.d. after meal, 3rd dose, 200 mg/m^2, n=3, mean ± SD", "value": "6000 ± 671", "unit": "ng/mL"}, {"measurement": "Cmax", "setting": "[4]; 200 mg/m2, C max, b.i.d. after meal, 56th dose, 200 mg/m^2, n=3, mean ± SD", "value": "4790 ± 526", "unit": "ng/mL"}, {"measurement": "Cmax", "setting": "[4]; 200 mg/m2, C max, t.i.d. after meal, 1st dose, 200 mg/m^2, n=6, mean ± SD", "value": "11000 ± 5530", "unit": "ng/mL"}, {"measurement": "Cmax", "setting": "[4]; 200 mg/m2, C max, t.i.d. after meal, 2nd dose, 200 mg/m^2, n=6, mean ± SD", "value": "7010 ± 2410", "unit": "ng/mL"}, {"measurement": "Cmax", "setting": "[4]; 200 mg/m2, C max, t.i.d. after meal, 84th dose, 200 mg/m^2, n=6, mean ± SD", "value": "3850 ± 2980", "unit": "ng/mL"}, {"measurement": "half-life", "setting": "[4]; 200 mg/m2, T 1/2, b.i.d. after meal, 1st dose, 200 mg/m^2, n=3, mean ± SD", "value": "2.37 ± 0.86", "unit": "h"}, {"measurement": "half-life", "setting": "[4]; 200 mg/m2, T 1/2, b.i.d. after meal, 3rd dose, 200 mg/m^2, n=3, mean ± SD", "value": "2.71 ± 0.471", "unit": "h"}, {"measurement": "half-life", "setting": "[4]; 200 mg/m2, T 1/2, b.i.d. after meal, 56th dose, 200 mg/m^2, N = 2, mean", "value": 3.47, "unit": "h"}, {"measurement": "half-life", "setting": "[4]; 200 mg/m2, T 1/2, t.i.d. after meal, 1st dose, 200 mg/m^2, N = 3, mean ± SD", "value": "2.04 ± 0.461", "unit": "h"}, {"measurement": "half-life", "setting": "[4]; 200 mg/m2, T 1/2, t.i.d. after meal, 2nd dose, 200 mg/m^2, N = 2, mean", "value": 2.99, "unit": "h"}, {"measurement": "Tmax", "setting": "[4]; b.i.d. after meal, 1st dose, 200 mg/m^2, n=3, mean ± SD", "value": "3 ± 1", "unit": "h"}, {"measurement": "Tmax", "setting": "[4]; [5]", "value": "3.5 ± 2.29", "unit": "h"}, {"measurement": "Tmax", "setting": "[4]; b.i.d. after meal, 56th dose, 200 mg/m^2, n=3, mean ± SD", "value": "2.67 ± 1.16", "unit": "h"}, {"measurement": "Tmax", "setting": "[4]; t.i.d. after meal, 1st dose, 200 mg/m^2, n=6, mean ± SD", "value": "3.08 ± 1.43", "unit": "h"}, {"measurement": "Tmax", "setting": "[4]; t.i.d. after meal, 2nd dose, 200 mg/m^2, n=6, mean ± SD", "value": "3.67 ± 1.37", "unit": "h"}, {"measurement": "Tmax", "setting": "[4]; t.i.d. after meal, 84th dose, 200 mg/m^2, n=6, mean ± SD", "value": "2 ± 1.05", "unit": "h"}, {"measurement": "AUC", "setting": "[4]; 200 mg/m^2 t.i.d., AUC Day 28, Pt 18, Colon ca., t.i.d. 200 mg/m^2 (1,200 mg/day)", "value": 12500, "unit": "ng·h/mL"}, {"measurement": "AUC(0-t)", "setting": "[4]; 400 mg/m2, AUC0–t, b.i.d. after meal, 3rd dose, 400 mg/m^2, n=6, mean ± SD", "value": "40400 ± 10600", "unit": "ng·h/mL"}, {"measurement": "AUC(0-t)", "setting": "[4]; 400 mg/m2, AUC0–t, b.i.d. after meal, 56th dose, 400 mg/m^2, N = 4, mean ± SD", "value": "36900 ± 20300", "unit": "ng·h/mL"}, {"measurement": "AUC(0-t)", "setting": "[4]; 400 mg/m2, AUC0–t, t.i.d. after meal, 1st dose, 400 mg/m^2, n=6, mean ± SD", "value": "41600 ± 21600", "unit": "ng·h/mL"}, {"measurement": "AUC(0-t)", "setting": "[4]; 400 mg/m2, AUC0–t, t.i.d. after meal, 2nd dose, 400 mg/m^2, n=6, mean ± SD", "value": "42000 ± 18900", "unit": "ng·h/mL"}, {"measurement": "AUC(0-t)", "setting": "[4]; 400 mg/m2, AUC0–t, t.i.d. after meal, 84th dose, 400 mg/m^2, n=6, mean ± SD", "value": "31600 ± 16100", "unit": "ng·h/mL"}, {"measurement": "Cmax", "setting": "[4]; 400 mg/m2, C max, b.i.d. after meal, 1st dose, 400 mg/m^2, n=6, mean ± SD", "value": "17100 ± 6590", "unit": "ng/mL"}, {"measurement": "Cmax", "setting": "[4]; 400 mg/m2, C max, b.i.d. after meal, 3rd dose, 400 mg/m^2, n=6, mean ± SD", "value": "8290 ± 2720", "unit": "ng/mL"}, {"measurement": "Cmax", "setting": "[4]; 400 mg/m2, C max, b.i.d. after meal, 56th dose, 400 mg/m^2, N = 4, mean ± SD", "value": "8410 ± 5870", "unit": "ng/mL"}, {"measurement": "Cmax", "setting": "[4]; 400 mg/m2, C max, t.i.d. after meal, 1st dose, 400 mg/m^2, n=6, mean ± SD", "value": "12400 ± 5760", "unit": "ng/mL"}]}]}
